Measured values as given in PubChem BioAssay AID624466 (The Scripps Research Institute Molecular Screening Center, 2012).
About 5,400 (1.5%) of roughly 360,000 compounds were called active. Shown is part of a subset that was picked to be rich in actives. Unmarked numbers belong to inactive results.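 How the source made its calls: active means inhibition above a per-plate cutoff, the mean inhibition of test compounds on that plate plus 3 SD (cut at about 49% in these data); inactive means the rest.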

Each compound was assayed against Trace amine-associated receptor 1 (Homo sapiens) (UniProt Q96RJ0) (assay: human TAAR1 antagonists, primary screen, Fluo-8 calcium fluorescence, CHO RD-HGA16 cells (AID 624466;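 further: 0% = DMSO plus EC80 beta-PEA response and 100% = DMSO alone without agonist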)). Conditions: CHO RD-HGA16 TAAR1, Fluo-8 calcium fluorescence, antagonist; at 3 µM; hits give high values.
Chain of Trace amine-associated receptor 1 (Homo sapiens) (Q96RJ0 whole entry, looked up, the tested form may be a part): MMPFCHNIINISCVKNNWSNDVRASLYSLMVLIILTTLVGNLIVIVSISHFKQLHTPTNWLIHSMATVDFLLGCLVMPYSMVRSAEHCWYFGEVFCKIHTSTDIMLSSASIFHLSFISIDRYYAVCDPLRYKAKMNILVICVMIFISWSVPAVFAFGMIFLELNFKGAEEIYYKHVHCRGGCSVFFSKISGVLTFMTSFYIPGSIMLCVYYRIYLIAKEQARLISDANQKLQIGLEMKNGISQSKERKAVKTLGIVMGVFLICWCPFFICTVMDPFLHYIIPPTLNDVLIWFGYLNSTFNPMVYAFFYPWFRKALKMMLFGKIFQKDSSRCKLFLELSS
In short: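 Test system – hTAAR1-expressing CHO RD-HGA16 cells, Gα16-coupled · Also added – β-PEA at EC80 concentration, post-compound challenge · Compound – 3 µM, single point · Incubation – dye loading 75 min at 37 °C, then 30 min room temperature · Measured by – Fluo-8 intracellular calcium dye fluorescence, real-time kinetic reads · Benchmarks – vehicle and agonist controls · Replicates – singlicate, one well per test compound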

Going from `CN1CCN(c2ccc3c(c2)OC[C@H](Cc2ccccc2)NS3(=O)=O)CC1` to `CC(=O)c1ccc(N2CCN(C(=O)c3ccc4nc[nH]c4c3)CC2)cc1`, the inhibition falls from -0.38% to -29.8%.

Going from `CC(C)C[C@H](NC(=O)CC1CCCC1)C(=O)N1CCC[C@H]1C(=O)NCc1ccccc1` to `N#Cc1cccc(C(=O)NCC2CCN(C(=O)C(=O)c3cc4ccccc4o3)CC2)c1`, the inhibition rises from -24.5% to -5.41%.

Going from `COC(=O)[C@]12C[C@H](CC(=O)NCc3ccc(C)o3)C(=O)N(CCC3=CCCCC3)C1=C[C@H](C(C)(C)C)O[C@@H]2C` to `O=C(C[C@H]1CC[C@@H](NC(=O)c2ccncc2)[C@@H](CO)O1)NCC1CC1`, the inhibition rises from -24.7% to -5.86%.

Compared with `CCCc1cc(C(=O)Nc2ccc(Cl)cn2)cs1`, `CSc1ccc(/C=N/NC(=O)c2cccc(Cl)c2)cc1` is higher in inhibition: -47.4% for the first, 8.63% for the second.

Compared with `CCN(CC)C(=O)CCC(=O)Nc1ccc(C(=O)OC)cc1`, `CCOC(=O)c1sc(=NC(=O)c2ccc(Br)cc2)n(C)c1C` is lower in inhibition: -5.5% for the first, -21.9% for the second.

Going from `CCC(=O)Nc1c(S(=O)(=O)c2ccccc2)c2nc3ccccc3nc2n1Cc1ccccc1` to `CCCn1nc(NS(=O)(=O)c2ccc(F)cc2)c2cc3ccccc3nc21`, the inhibition rises from -31.1% to 9.03%.

Compared with `COC(=O)c1ccc2nc(-c3cccc(Br)c3)c(Cc3ccccc3C(F)(F)F)n2c1`, `COc1cccc(Cn2cc(/C=N/NC(=O)c3cc(O)cc(O)c3)c3ccccc32)c1` is higher in inhibition: -12.6% for the first, -11.8% for the second.

Compared with `COc1cc(/C=C/C(=O)Nc2ccc(OC)c(S(=O)(=O)N3CCOCC3)c2)ccc1OCC#N`, `COc1cc(OC)c(N2CC(C(=O)Nc3cc(Cl)ccc3N3CCOCC3)CC2=O)cc1Cl` (stereo unspecified) is lower in inhibition: 14.8% for the first, 6.19% for the second.

Compared with `COc1ccc(/C=C/C(=O)OCC(=O)NC2CCCCCC2)cc1OC`, `CCOCCCN1C(=O)CN(C2CCCCC2)C(=O)C1c1ccc(OCC)c(OC)c1` (stereo unspecified) is higher in inhibition: -27.2% for the first, 11.2% for the second.

First: C[C@@H]1CN([C@H](C)CO)C(=O)CCCn2cc(nn2)CO[C@H]1CN(C)C(=O)Nc1ccc(N2CCCCC2)cc1
Second: C[C@H](CO)N1C[C@H](C)[C@H](CN(C)C(=O)Nc2ccc(C(F)(F)F)cc2)Oc2c(NC(=O)c3ccncc3)cccc2C1=O
The inhibition of the first is lower: -12.4% for the first, 3.31% for the second.

Going from `CNC(=O)C1CC(=O)N(Cc2ccc3c(c2)OCO3)C(=Nc2ccc(F)cc2)S1` (stereo unspecified) to `COC(=O)c1ccc(CN2C(=O)[C@]3(OCCC=C[C@H]3C)c3c(Br)cccc32)cc1`, the inhibition falls from 11.3% to -17.5%.

Going from `O=c1oc2ccccc2c(=O)c2ccccc12` to `CC(C)(C)Nc1c(N)c(=O)oc2ccccc12`, the inhibition rises from 3.02% to 15%.

First: O=C(N[C@H](Cc1ccccc1)C(=O)N1CCCN(Cc2cccs2)CC1)[C@H]1O[C@@H](n2ccc(=O)[nH]c2=O)[C@H](O)[C@@H]1O
Second: CC(=O)OC[C@@H]1CN(Cc2ccccc2)C[C@H](n2cnc3c(NCc4ccco4)ncnc32)O1
The inhibition of the first is lower: -9.92% for the first, -4.46% for the second.

Going from `CCCCOCC1CN(CCCC)S(=O)(=O)c2c(Oc3ccc(F)cc3)cccc2O1` (stereo unspecified) to `CCOc1cccc(OCCCOc2cccc3cccnc23)c1`, the inhibition falls from 30.2% to -11%.

Going from `CCOC(=O)C1=CN(Cc2ccc(Br)cc2)S(=O)(=O)N(C)C1C` (stereo unspecified) to `C#CCN([C@@H](C)C(=O)OCC)S(=O)(=O)c1ccc(Br)cc1F`, the inhibition falls from 17.8% to 15%.

First: COc1cc(/C=N/NC(=S)Nc2cccnc2)cc(OC)c1O
Second: COc1cc(NC(=O)C2=CC(c3ccco3)=NS(=O)(=O)N2C)cc(OC)c1OC
The inhibition of the first is lower: -25% for the first, -8.05% for the second.

Going from `Cc1cccc2[nH]c(CN(C)C(=O)C3CCC(=O)N(CCc4ccccc4)C3)nc12` (stereo unspecified) to `Cc1ccc(S(=O)(=O)N2CCC(=O)N([C@H](COCc3ccccc3)C(C)C)CC2)cc1`, the inhibition rises from -20.8% to 1.41%.

Going from `Cc1ccc(N(C(=O)CC2NC(=O)NC2=O)C2(C(=O)NC3CCCC3)CCCCC2)cc1` (stereo unspecified) to `Cc1cccc(NC(=O)CN2CCN(CC(=O)NCC3(N4CCCCC4)CCCCC3)CC2)c1C`, the inhibition falls from -7.81% to -28.3%.

First: CCCCCCCC[n+]1cccc(C(=O)N2c3c(nc(N)[nH]c3=O)NC(C)C2C)c1 (stereo unspecified)
Second: COC(=O)[C@]1(C)N[C@H](c2ccc(-c3ccc(Cl)c(Cl)c3)cc2)[C@@H]2C(=O)N(C)C(=O)[C@@H]21
The inhibition of the first is lower: -7.7% for the first, 20.9% for the second.

Going from `CCNC(=O)c1cc2c(c(-c3cccc(-c4cncnc4)c3)n1)[C@H](CCO)N(C(C)=O)C2` to `CC(=O)N1Cc2cc(C(=O)NCc3cccc(F)c3)nc(-c3cccc(C4=CCCC4)c3)c2[C@H]1CCO`, the inhibition falls from -0.11% to -5.18%.

Compared with `CC(C)(C)S(=O)N1Cc2cc(C(=O)NCCCN3CCOCC3)nc(-c3cccc(-c4cc5ccccc5o4)c3)c2[C@H]1CCO` (stereo partly specified), `COc1cccc(/C=C(/CC(=O)Nc2ccc(N3CCOCC3)cc2)c2nc3ccccc3s2)c1` is lower in inhibition: 8.67% for the first, -10.9% for the second.

Going from `O=C(O)CC/C(=C\c1cc2c(cc1Br)OCO2)c1nc2ccccc2s1` to `CCN(CC)CCN(C)C(c1ccnc2ccccc12)c1nnnn1-c1ccc2c(c1)OCCO2` (stereo unspecified), the inhibition rises from -13.4% to 4.47%.

First: CC(=O)C[C@@H]1OC[C@H](C)N1S(=O)(=O)c1ccc(C)cc1
Second: CC(=O)C1=CCC(c2ccccc2)N(S(=O)(=O)c2ccc(C)cc2)C1 (stereo unspecified)
The inhibition of the first is lower: -22.5% for the first, -17.1% for the second.

Going from `CCCNS(=O)(=O)c1ccc(CCC(=O)N2CCCC2)cc1` to `CCNS(=O)(=O)c1ccc(CCC(=O)N2CCN(c3ccc(OC)cc3)CC2)cc1`, the inhibition rises from -0.2% to 8.27%.

Going from `CCOc1ccc(NS(=O)(=O)c2cc(C)c(C)cc2C)cc1` to `Cc1cc(C)c(SCCc2ccncc2)c(C)c1`, the inhibition falls from 18.6% to 11.4%.

First: COc1cc(NC(=O)C2=CC(c3ccc(C)cc3)=NS(=O)(=O)N2C)cc(OC)c1OC
Second: COc1ccc(-n2c(-c3ccc(Cl)cc3)n[nH]c2=S)c(OC)c1
The inhibition of the first is higher: -7.77% for the first, -24.1% for the second.

First: O=C(O)C1CCCN1S(=O)(=O)c1ccc(Br)cc1 (stereo unspecified)
Second: CSc1ccc(S(=O)(=O)N2CCC(C(=O)NCc3ccncc3)CC2)cc1
The inhibition of the first is higher: -6.42% for the first, -9.01% for the second.

Compared with `CC1=NNC(=O)C1CCC(=O)N/N=C\c1ccc(Cl)c(Cl)c1` (stereo unspecified), `O=C(O)CC/C(=N\NC(=O)c1ccc(F)cc1)c1ccc(Br)cc1` is higher in inhibition: -10.3% for the first, 3.38% for the second.

Compared with `COC(=O)C1=C(C)NC(=S)NC1c1ccc(OC)cc1` (stereo unspecified), `COC(=O)c1c(-c2ccc(OC)cc2)c2c(c3c4cc(OC)ccc4n(S(=O)(=O)c4ccc(F)cc4)c13)C(=O)N(C)C2` is higher in inhibition: -22.6% for the first, -12.2% for the second.

Compared with `CN(c1ccccc1)S(=O)(=O)c1cc(C(=O)N2CCN(c3ncccn3)CC2)ccc1Cl`, `Cc1cccc(NC(=O)c2ccc(S(=O)(=O)N(C)c3ccccc3)cc2)n1` is lower in inhibition: 42.5% for the first, 27.4% for the second.

Compared with `Cc1cc(OCCOc2cccc3cccnc23)c(C)cc1Cl`, `COc1ccc(CCNC(=O)c2ccccc2OCc2ccccc2)cc1` is higher in inhibition: -4.44% for the first, -1.77% for the second.

Going from `c1ccc(CSCCc2ccncc2)cc1` to `CCCCn1nnnc1C(c1ccccc1)N1CCN(c2ccccc2OC)CC1` (stereo unspecified), the inhibition rises from 5.41% to 12.1%.

Going from `Cc1nc2ccccc2n1C(=O)N1CCOCC1` to `CCOC(=O)C1(C)CCCN(C(=O)c2ccc(N(C)C)cc2)C1` (stereo unspecified), the inhibition falls from 12.8% to -13.8%.

First: COc1ccccc1-c1ccc([C@@H]2C[C@H]3[C@H](CON3C)CN2S(=O)(=O)c2cc(Cl)cc(Cl)c2)cc1
Second: O=C(NC1CCC(O)CC1)c1ccccc1OCc1ccc(F)cc1 (stereo unspecified)
The inhibition of the first is lower: -24.5% for the first, -21.4% for the second.

In the case of `CCC(C)CN1C(=O)CN(S(C)(=O)=O)CC1(C)C(=O)Nc1ccc2c(c1)OCCO2` (stereo unspecified), the inhibition is reported as -7.39%.

In the case of `CCCc1cc(C(=O)Nc2ccc(C(=O)OC)cc2)cs1`, the inhibition is reported as 50.5% (active).
In the case of `Fc1ccc2[nH]c3c(N4CCSCC4)ncnc3c2c1`, the inhibition is reported as 64.4% (active).
With `COc1ccc(/C=C/C(=O)Nc2ccc(C34CC5CC(CC(O)(C5)C3)C4)cc2)cc1OC` the inhibition was 71.5% (active).
`Nc1c(NCCc2ccccc2)c2ccccc2oc1=O` was tested, and the inhibition was 66.7% (active).
For `CCOC(=O)C1=CN(Cc2ccc(Br)cc2)S(=O)(=O)NC1C` (stereo unspecified), the inhibition was 49.1% (active).
For `COc1cccc(/C=N/Nc2cc(C)nc(-c3ccccc3O)n2)c1O`, the inhibition was 64.5% (active).
For `CC(C)NC(=O)N1Cc2cc(C(=O)NCC(F)(F)F)nc(-c3cccc(-c4cc5ccccc5o4)c3)c2[C@@H]1CCO`, the inhibition was 51.9% (active).
In the case of `COc1ccc(C(=O)Nc2cccc(/C=C(/CCC(=O)O)c3nc4ccccc4s3)c2)cc1`, the inhibition is reported as 57.2% (active).
With `CCNS(=O)(=O)c1ccc(CCC(=O)N2CCN(c3cc(Cl)ccc3C)CC2)cc1` the inhibition was 65.9% (active).
In the case of `COc1ccc(NC(=O)C2=CC(c3ccc(OC)c(OC)c3)=NS(=O)(=O)N2C)cc1`, the inhibition is reported as 52.3% (active).
`CC(=NNC(=O)c1ccc2nc[nH]c2c1)c1ccc(Br)cc1` was tested, and the inhibition was 51.9% (active).
`O=C(N/N=C/c1ccc(Cl)c(Cl)c1)c1ccc2nc[nH]c2c1` was tested, and the inhibition was 63.3% (active).
`CN(c1ccccc1)S(=O)(=O)c1cc(C(=O)Nc2nc3ccccc3[nH]2)ccc1Cl` was tested, and the inhibition was 59% (active).
With `Cc1ccc2cccc(OCCCOc3ccccc3CO)c2n1` the inhibition was 49.6% (active).
With `CC(C)(C)c1ccc(SCCc2ccncc2)cc1` the inhibition was 49.2% (active).
`COc1cc(OC)c(-n2cc(-c3ccc(Cl)cc3)[nH]c2=O)cc1Cl` was tested, and the inhibition was 85.5% (active).
In the case of `CC(=O)c1ccccc1OCc1ccc(C(=O)c2ccccc2)cc1`, the inhibition is reported as 71.8% (active).
